Assay outcomes as filed in PubChem.
This is one part of a sample in which hits are shown more often than they occur.
HCT116 PTEN-null: suppresses growth of cells with PTEN deletion; HCT116 PTEN-null viability, CellTiter-Glo, 60 h; active compounds read low; viability, % at 10 µM; actives 1.2% (n = 140,000);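 active = viability at or below a set limit, 4 SD under the median of all tested compounds, cut at about 3.7% in these data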;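 also: PTEN knockout HCT116 line with beta catenin targeted HCT116 as companion control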
HUVEC inhibit: human endothelial cell proliferation inhibition | AID 648 | viability, % at 10 µM (by protocol) | HUVEC proliferation, CellTiter-Glo luminescence, 72 h; active compounds read low | actives 1.1% (n = 86,000);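 active = viability at or below 30%; inactive = viability above 30%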;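 also: 100% = median luminescence of DMSO-only cell control wells on each plate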
Fibroblast inh: blocks proliferation of human lung fibroblasts. LL 47 human lung fibroblast viability, ATP luminescence; active compounds read low. viability, % at 10 µM. actives 1.1% (n = 85,000). AID 719;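 active = viability at or below 50% in the single dose screen; inactive = viability above 50%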;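 also: compound exposure lasted 72 h before the ATP readout; 100% = median luminescence of untreated cell-only wells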
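Material: human lung fibroblast line LL 47, low passage; Evaluation: viability percentage against median untreated-cell control; Buffer or medium: 15% FBS in IMEM; Incubation: 72 h compound exposure at 37 °C after overnight plating; Dosing: 0.1% DMSO in all compound wells; Measured by: CellTiter-Glo luminescence.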
H69AR growth 86K: growth inhibitors of human H69AR lung tumor cells; H69AR lung tumor viability, ATP luminescence, 72 h; active compounds read low; viability, % at 10 µM; actives 6% (n = 85,000);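 active = viability at or below 40%; inactive = viability above 40%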;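 also: multidrug resistant small cell line overexpressing MRP-1 efflux transporter; 100% = mean luminescence of untreated control wells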
HCT116 bCat-KO: beta-catenin-lacking colon tumor cell growth suppression. viability, % at 10 µM. HCT116 beta-catenin knockout viability, CellTiter-Glo, 60 h; active compounds read low. actives 1.5% (n = 140,000);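 active = viability at or under a set limit, the compound median less 4 SD, cut at about 6% in these data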;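 also: 0% = Hyamine 1622 control at 20 µM and 100% = untreated cell control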
* hit, by the source's call; x = no result given.

SMILES | HCT116 PTEN-null | HUVEC inhibit | Fibroblast inh | H69AR growth 86K | HCT116 bCat-KO
O=C(NCc1ccco1)c1ccc(Cn2c(=O)c3ccccc3n(Cc3cccc(F)c3)c2=O)cc1 | 79 | 49 | 66 | 7.7* | 94
Cc1ccc(CNC(=O)[C@H](C)[C@H]2C[C@]2(C)[C@H](NC(=O)OCc2ccccc2)c2ccccc2)o1 | 56 | x | x | x | 51
O=S(=O)(Nc1nc2ccccc2nc1NCc1ccco1)c1ccc(Cl)cc1 | 76 | 84 | 91 | 89 | 76
COc1ccc(C(=O)Nc2nc3nccc(-c4ccccc4)n3n2)cc1 | 98 | x | x | x | 99
COc1ccc2[nH]c3nc(SCc4nnc(-c5ccccc5)o4)nnc3c2c1 | 73 | 65 | 101 | 9.3* | 81
O=C(CNCCC1=CCCCC1)Nc1ccc(N2CCCCCC2)cc1 | 24 | 2.0* | 23* | 0.2* | 36
CCn1cc([N+](=O)[O-])c(C(=O)N2N=C(c3ccc4ccccc4c3)CC2c2cc(Br)ccc2O)n1 (configuration not stated) | 3.2* | 10* | 88 | 14* | 2.4*
Cc1ccc(Cn2c(=O)c3c(nc4n3CCCN4Cc3ccccc3)n(C)c2=O)cc1 | 85 | 89 | 95 | 61 | 82
COC(=O)C1(O)CC(C(C)C)=NN1C(=O)c1ccccc1 (configuration not stated) | 95 | x | x | x | 106
O=C(CC(c1ccccc1)c1ccccc1)Nc1ccc(Cl)cn1 | 22 | 81 | 85 | 17* | 16
O=C(NCc1ccco1)c1cccn2c(=O)c3cc4ccccc4cc3nc12 | 1.7* | 53 | 87 | 21* | 2.6*
Cc1ccccc1CSCC(=O)Nc1c(C)n(C)n(-c2ccccc2)c1=O | 98 | x | x | x | 95
CCC(=O)N1c2ccccc2-c2nnc(SC)nc2OC1c1ccc(N(C)C)cc1 (configuration not stated) | 88 | 92 | 103 | 76 | 91
O=C(Nc1cccc(Cl)c1)Nc1cccc(Cl)c1 | 70 | 82 | 95 | 85 | 86
Cc1ccc(OCCSc2nc(NC(C)C)nc(NC(C)C)n2)cc1 | 56 | x | x | x | 57
Cc1cc(C)nc(NS(=O)(=O)c2ccc(NC(=O)c3ccc4c(c3)OCO4)cc2)n1 | 85 | 94 | 102 | 104 | 102
COc1cccc(/C=N/Nc2nc(Nc3ccccc3)nc(-n3nc(C)cc3C)n2)c1O | 2.0* | x | x | x | 2.8*
COc1ccc(N2CCN(CCCNC(=O)c3cc4sccc4n3C)CC2)cc1 | 69 | 86 | 93 | 30* | 68
Cc1cc2c(cc(C(=O)OCC(=O)NCc3cccs3)n2C(C)C)o1 | 18 | 53 | 69 | 27* | 12
CC(C(=O)NCc1ccco1)n1nc(-c2ccccc2)c2cc(Cl)ccc21 (configuration not stated) | 52 | 67 | 82 | 35* | 48
O=C(O)CCC(=O)N1N=C(c2c(-c3ccccc3)c3cc(Cl)ccc3[nH]c2=O)CC1c1cccs1 (configuration not stated) | 92 | x | x | x | 85
Cc1cc2ncn(S(=O)(=O)c3ccc(S(=O)(=O)N4CCCCCC4)cc3)c2cc1C | x | 89 | 98 | 35* | x
O=C(N/N=C/c1cccn1-c1cccc(C(=O)O)c1)Nc1ccccc1 | 98 | x | x | x | 94
O=C(COc1ccc(S(=O)(=O)N2CCOCC2)cc1)Nc1ccc2c(c1)OCCO2 | 96 | 94 | 92 | x | 100
CCCc1nnc(NC(=O)c2c(O)c3cccc4c3n(c2=O)CC4)s1 | x | 109 | 111 | 18* | x
SMILES | HCT116 PTEN-null | HUVEC inhibit | Fibroblast inh | H69AR growth 86K | HCT116 bCat-KO
CCN(CC)S(=O)(=O)c1ccc2oc(C(=O)NCc3ccc(C)cc3)c(C)c2c1 | 72 | 85 | 88 | 38* | 80
N=c1nc(N)nc2n1NC(c1ccc(F)cc1)=CS2 | 76 | 30* | 91 | 93 | 70
Cc1ccc(-c2nc(N/N=C/c3cccnc3)c3ccccc3n2)cc1 | 79 | 57 | 50 | 26* | 73
CCN(CC)c1ccc2cc(-c3nc4ccccc4[nH]3)c(=O)oc2c1 | 63 | 38 | 26* | 1.4* | 60
CCc1ccc(-c2cc(C(F)(F)F)n3nc(C(=O)Nc4c(C)nn(Cc5ccc(F)cc5)c4C)cc3n2)s1 | 59 | x | x | x | 72
Cc1ccc(NC(=O)C2(c3cccs3)CCOCC2)cc1C | 94 | x | x | x | 83
COc1ccc(-c2csc(N(CC3CCCO3)C(=O)c3cccs3)n2)cc1 (configuration not stated) | 51 | 100 | 99 | 76 | 51
COc1ccc(-c2nn(-c3ccccc3)cc2C(=O)n2nnc3ccccc32)cc1 | 83 | 77 | 99 | 23* | 74
O=C(CSc1nnc(SCc2cccc3ccccc23)s1)c1ccc2c(c1)OCO2 | 88 | x | x | x | 102
N#Cc1ncc(-c2ccc3c(c2)OCCOCCOCCOCCO3)nc1C#N | 40 | x | x | x | 31
